Source: ChEMBL document CHEMBL3797147, “Nitric oxide production inhibition and mechanism of phenanthrene analogs in lipopolysaccharide-stimulated RAW264.7 macrophages” (Bioorg Med Chem Lett, 2016)
Activity calls are given as the source filed them. The rule behind the calls is not given here.

Columns and labels:
[1] = Cytotoxicity against mouse RAW264.7 cells assessed as cell viability at 50 uM incubated for 24 hrs by Alamar-Blue assay; assay type: cell-based; details: read-out: Activity
RAW264.7 [2] = experiment: Anti-inflammatory activity in mouse RAW264.7 cells assessed as LPS-induced nitric oxide production level at 50 uM pre-incubated for 2 hrs before LPS stimulation for 24 hrs by Griess assay relative to untreated control; assay type: functional
Outline: (§1)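 Cells pretreated with compound at various concentrations for 2 h, then LPS 0.5 µg/mL added for 24 h; nitrite in medium read with Griess reagent; means ± SD of triplicates.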

RAW264.7 [3] = experiment: Inhibition of LPS-induced iNOS mRNA expression in mouse RAW264.7 cells at 10 uM pre-incubated for 2 hrs before LPS stimulation for 24 hrs by qRT-PCR method; assay type: functional, cell-based
Outline: (§2)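 Cells pretreated with compound or 10 µM BAY 11-7082 for 2 h, then LPS 0.5 µg/mL for 24 h; total RNA extracted, iNOS mRNA by qRT-PCR normalised to GAPDH.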

RAW264.7 [4] = experiment: Anti-inflammatory activity in mouse RAW264.7 cells assessed as LPS-induced nitric oxide production level at 10 uM pre-incubated for 2 hrs before LPS stimulation for 24 hrs by Griess assay relative to untreated control; assay type: functional; outline: as §1
RAW264.7 [5] = experiment: Inhibition of LPS-induced IL-6 mRNA expression in mouse RAW264.7 cells at 10 uM pre-incubated for 2 hrs before LPS stimulation for 24 hrs by qRT-PCR method; assay type: functional, cell-based
Outline: (§3)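 Cells in 6-well plates pretreated (1, 10, 50 µM; BAY 11-7082 10 µM reference) 2 h before LPS 0.5 µg/mL for 24 h; IL-1b and IL-6 mRNA by qRT-PCR against GAPDH; mean ± SD of three experiments in triplicate.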

RAW264.7 [6] = experiment: Inhibition of LPS-induced IL-1beta mRNA expression in mouse RAW264.7 cells at 10 uM pre-incubated for 2 hrs before LPS stimulation for 24 hrs by qRT-PCR method; assay type: functional, cell-based; outline: as §3
RAW264.7 [7] = experiment: Inhibition of LPS-induced IL-6 protein expression in mouse RAW264.7 cells at 1 to 50 uM pre-incubated for 2 hrs before LPS stimulation for 24 hrs by ELISA
RAW264.7 [8] = experiment: Inhibition of LPS-induced IL-6 mRNA expression in mouse RAW264.7 cells pre-incubated for 2 hrs before LPS stimulation for 24 hrs by qRT-PCR method; assay type: functional, cell-based; outline: as §3
[9] = target: Mitogen-activated protein kinase 1 and 3 (ERK2 and ERK1) (Mus musculus) (UniProt P63085+Q63844); experiment: Inhibition of LPS-induced ERK1/2 MAPK phosphorylation in mouse RAW264.7 cells at 1 to 50 uM pre-incubated for 2 hrs before LPS stimulation for 30 mins by Western blotting method
RAW264.7 [10] = experiment: Anti-inflammatory activity in mouse RAW264.7 cells assessed as reduction in LPS-induced nitric oxide production level pre-incubated for 2 hrs before LPS stimulation for 24 hrs by Griess assay relative to untreated control; assay type: functional, cell-based; outline: as §1
[11] = target: T1, NF-kappa-B inhibitor alpha (Mus musculus) (UniProt Q9Z1E3); experiment: Inhibition of LPS-induced IkappaB-alpha phosphorylation in mouse RAW264.7 cells at 1 to 50 uM pre-incubated before LPS stimulation for 5 mins by Western blotting method
T1 sequence (whole entry): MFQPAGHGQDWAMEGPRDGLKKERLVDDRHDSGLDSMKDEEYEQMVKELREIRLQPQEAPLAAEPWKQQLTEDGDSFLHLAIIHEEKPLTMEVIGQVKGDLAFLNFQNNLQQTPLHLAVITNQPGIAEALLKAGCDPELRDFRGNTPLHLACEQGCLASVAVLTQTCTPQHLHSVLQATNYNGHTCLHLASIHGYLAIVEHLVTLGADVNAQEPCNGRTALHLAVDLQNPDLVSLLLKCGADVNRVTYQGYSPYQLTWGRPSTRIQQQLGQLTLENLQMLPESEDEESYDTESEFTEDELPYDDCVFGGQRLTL

RAW264.7 [12] = experiment: Inhibition of LPS-induced IL-1beta mRNA expression in mouse RAW264.7 cells pre-incubated for 2 hrs before LPS stimulation for 24 hrs by qRT-PCR method; assay type: functional, cell-based; outline: as §3
[13] = target: T1, NF-kappa-B inhibitor alpha (Mus musculus); experiment: Inhibition of LPS-induced IkappaB-alpha degradation in mouse RAW264.7 cells at 1 to 50 uM pre-incubated before LPS stimulation for 5 mins by Western blotting method
[14] = target: RAC-alpha serine/threonine-protein kinase (Mus musculus) (UniProt P31750); experiment: Inhibition of LPS-induced AKT phosphorylation in mouse RAW264.7 cells at 1 to 50 uM pre-incubated for 30 mins before LPS stimulation for 30 mins by Western blotting method
JNK1/JNK2 (Mus musculus) = JNK1/JNK2 (Mus musculus) (UniProt Q91Y86+Q9WTU6); experiment: Inhibition of LPS-induced JNK1/2 MAPK phosphorylation in mouse RAW264.7 cells at 1 to 50 uM pre-incubated for 2 hrs before LPS stimulation for 30 mins by Western blotting method
[15] = target: MAP kinase p38 (Mus musculus) (UniProt P47811+O08911+Q9WUI1+Q9Z1B7); experiment: Inhibition of LPS-induced p38 MAPK phosphorylation in mouse RAW264.7 cells at 1 to 50 uM pre-incubated for 2 hrs before LPS stimulation for 30 min by Western blotting method
RAW264.7 [16] = experiment: Inhibition of LPS-induced iNOS mRNA expression in mouse RAW264.7 cells pre-incubated for 2 hrs before LPS stimulation for 24 hrs by qRT-PCR method; assay type: functional, cell-based; outline: as §2
RAW264.7 [17] = experiment: Inhibition of LPS-induced iNOS protein expression in mouse RAW264.7 cells pre-incubated for 2 hrs before LPS stimulation for 24 hrs by Western blotting method; assay type: functional, cell-based
Outline: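 Cells in 6-well plates pretreated (1, 10, 50 µM; BAY 11-7082 10 µM) for 2 h, LPS 0.5 µg/mL 24 h; lysates immunoblotted with anti-iNOS, GAPDH loading control.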

Sequence of JNK1/JNK2 (Mus musculus) (Q91Y86 whole entry, looked up): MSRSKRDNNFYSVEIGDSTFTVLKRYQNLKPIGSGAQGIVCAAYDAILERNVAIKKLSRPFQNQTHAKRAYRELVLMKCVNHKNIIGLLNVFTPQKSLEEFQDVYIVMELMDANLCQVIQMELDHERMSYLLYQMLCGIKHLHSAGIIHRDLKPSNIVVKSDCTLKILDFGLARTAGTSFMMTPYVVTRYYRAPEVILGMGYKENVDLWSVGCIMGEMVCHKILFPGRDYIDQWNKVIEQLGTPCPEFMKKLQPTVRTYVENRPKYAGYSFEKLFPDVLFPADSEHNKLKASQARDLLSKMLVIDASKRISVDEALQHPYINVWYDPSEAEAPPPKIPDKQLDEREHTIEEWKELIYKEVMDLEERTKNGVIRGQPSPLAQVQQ
Sequence of JNK1/JNK2 (Mus musculus) (Q9WTU6 whole entry, looked up): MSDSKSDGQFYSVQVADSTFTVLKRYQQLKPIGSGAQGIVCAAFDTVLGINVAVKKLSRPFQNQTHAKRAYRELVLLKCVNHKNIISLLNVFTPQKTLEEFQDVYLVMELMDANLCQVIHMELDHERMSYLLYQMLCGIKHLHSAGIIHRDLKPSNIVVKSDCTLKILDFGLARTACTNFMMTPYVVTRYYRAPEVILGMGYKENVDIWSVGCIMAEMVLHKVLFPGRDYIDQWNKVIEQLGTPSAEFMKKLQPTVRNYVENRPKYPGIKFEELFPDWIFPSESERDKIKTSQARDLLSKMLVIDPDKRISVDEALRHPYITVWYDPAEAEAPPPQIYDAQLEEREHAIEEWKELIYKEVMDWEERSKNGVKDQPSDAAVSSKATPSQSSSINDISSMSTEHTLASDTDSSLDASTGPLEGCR
Sequence of RAC-alpha serine/threonine-protein kinase (Mus musculus) (P31750 whole entry): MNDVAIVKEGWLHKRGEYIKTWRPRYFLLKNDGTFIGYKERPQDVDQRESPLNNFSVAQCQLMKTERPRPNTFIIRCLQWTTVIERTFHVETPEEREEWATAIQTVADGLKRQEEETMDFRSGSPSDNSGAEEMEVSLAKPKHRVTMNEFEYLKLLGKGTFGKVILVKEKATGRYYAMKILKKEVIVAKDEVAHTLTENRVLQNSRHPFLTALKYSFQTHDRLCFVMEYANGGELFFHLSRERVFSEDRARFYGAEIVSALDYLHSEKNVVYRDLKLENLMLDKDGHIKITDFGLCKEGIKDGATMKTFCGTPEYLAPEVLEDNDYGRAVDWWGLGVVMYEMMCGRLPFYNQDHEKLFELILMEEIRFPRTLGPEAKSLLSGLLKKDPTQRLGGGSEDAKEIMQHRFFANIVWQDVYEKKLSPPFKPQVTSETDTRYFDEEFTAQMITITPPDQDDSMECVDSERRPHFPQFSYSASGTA
Sequence of Mitogen-activated protein kinase 1 and 3 (ERK2 and ERK1) (Mus musculus) (P63085 whole entry, looked up): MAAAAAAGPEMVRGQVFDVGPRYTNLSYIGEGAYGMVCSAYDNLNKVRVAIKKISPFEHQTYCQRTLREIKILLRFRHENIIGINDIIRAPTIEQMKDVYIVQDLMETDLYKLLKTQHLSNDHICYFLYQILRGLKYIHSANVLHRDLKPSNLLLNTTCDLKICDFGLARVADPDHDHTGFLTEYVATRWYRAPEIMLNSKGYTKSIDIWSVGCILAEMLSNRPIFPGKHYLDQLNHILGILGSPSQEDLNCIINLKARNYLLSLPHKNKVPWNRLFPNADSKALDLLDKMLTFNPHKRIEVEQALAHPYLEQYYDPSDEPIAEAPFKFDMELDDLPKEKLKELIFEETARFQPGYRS
Sequence of Mitogen-activated protein kinase 1 and 3 (ERK2 and ERK1) (Mus musculus) (Q63844 whole entry, looked up): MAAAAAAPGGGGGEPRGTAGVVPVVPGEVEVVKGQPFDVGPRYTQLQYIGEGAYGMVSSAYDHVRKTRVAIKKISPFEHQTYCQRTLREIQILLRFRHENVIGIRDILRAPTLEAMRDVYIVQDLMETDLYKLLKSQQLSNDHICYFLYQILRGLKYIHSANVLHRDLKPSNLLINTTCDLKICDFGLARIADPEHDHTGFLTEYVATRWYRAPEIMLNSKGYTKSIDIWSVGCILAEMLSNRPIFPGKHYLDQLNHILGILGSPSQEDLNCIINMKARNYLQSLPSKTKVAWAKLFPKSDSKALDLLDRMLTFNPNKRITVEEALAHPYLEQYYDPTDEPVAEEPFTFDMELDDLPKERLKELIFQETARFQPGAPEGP

| Structure (SMILES) | viability at 24 h, 50 µM [1] | Activity (RAW264.7 [2]) | other results |
| --- | --- | --- | --- |
| COC(=O)/C(=C/c1ccc2c(c1)OCO2)c1ccc(OC)c(OC)c1 | 88% | 109.2% | – |
| Cc1ccc(S(=O)(=O)/C=C/C#N)cc1 | – | – | inhibition (RAW264.7 [3]): Active; Activity (RAW264.7 [4]): 1.2%; inhibition (RAW264.7 [5]): Active; inhibition (RAW264.7 [6]): Active |
| COC(=O)/C(=C/c1cccc(OC)c1)c1ccc(OC)c(OC)c1 | 76.5% | 84.6% | – |
| COC(=O)c1cc2cc(OC)c(OC)cc2c2cc(OC)c(OC)cc12 | 101% | 45.3% | – |
| COc1ccc(/C=C(/C(=O)O)c2ccc(OC)c(OC)c2)cc1OC | 121% | 64.3% | – |
| COC(=O)/C(=C\c1ccc2c(c1)OCO2)c1ccc(OC)c(OC)c1 | 56.1% | 79% | – |
| COC(=O)/C(=C/c1ccc(OC)c(OC)c1)c1ccc(OC)c(OC)c1 | 114% | 3.9% | inhibition (RAW264.7 [7]): Active; inhibition (RAW264.7 [8]): Dose-dependent effect; inhibition [9]: inactive; IC50 (RAW264.7 [10]): 5.05 µM; inhibition [11]: Active; inhibition (RAW264.7 [12]): Dose-dependent effect; inhibition [13]: Active; inhibition [14]: Active; inhibition (JNK1/JNK2 (Mus musculus)): inactive; inhibition [15]: Active; inhibition (RAW264.7 [16]): Dose-dependent effect; inhibition (RAW264.7 [17]): Dose-dependent effect |
| COc1ccc(/C(=C/c2ccc3c(c2)OCO3)C(=O)O)cc1OC | 103% | 106.9% | – |
| COc1ccc(/C=C(\C#N)c2ccc(OC)c(OC)c2)cc1OC | 96.7% | 46.7% | – |
| CCN(CC)C(=O)/C(=C/c1ccc(OC)c(OC)c1)c1ccc(OC)c(OC)c1 | 111% | 92.7% | – |
| COc1cc2cc(C#N)c3cc(OC)c(OC)cc3c2cc1OC | 102% | 108.8% | – |
| COC(=O)/C(=C\c1ccc(OC)c(OC)c1)c1ccc(OC)c(OC)c1 | 91.1% | 98.7% | – |
| COC(=O)c1cc2cc(OC)c(OC)cc2c2cc(OC)ccc12 | 99.7% | 83% | – |
| COc1ccc(/C=C(\C(=O)O)c2ccc(OC)c(OC)c2)cc1OC | 106% | 120.7% | – |
| COC(=O)/C(=C/c1ccc(OC)c(OC)c1)c1ccc(OC)cc1 | 66.7% | 45.5% | IC50 (RAW264.7 [10]): 37.3 µM |
| COc1ccc(/C(=C\c2ccc3c(c2)OCO3)C(=O)O)cc1OC | 123% | 86% | – |
| COC(=O)c1cc2cc(OC)ccc2c2cc(OC)c(OC)cc12 | 99.3% | 48.8% | – |
| COC(=O)c1cc2cc3c(cc2c2cc(OC)c(OC)cc12)OCO3 | 101% | 75% | – |
| COc1cc2c(C(=O)O)cc3cc4c(cc3c2cc1OC)OCO4 | 107% | 53.1% | – |
| COc1cc2cc(C(=O)O)c3cc(OC)c(OC)cc3c2cc1OC | 101% | 78.2% | – |
| CCN(CC)C(=O)c1cc2cc(OC)c(OC)cc2c2cc(OC)c(OC)cc12 | 94.7% | 39.8% | IC50 (RAW264.7 [10]): 20.3 µM |
